# Assay results: ChEMBL document CHEMBL1159100, “Synthesis and antibacterial activity of benzyl-[3-(benzylamino-methyl)-cyclohexylmethyl]-amine derivatives” (Bioorg Med Chem Lett, 2010)
# System: Escherichia coli
# Test: Antimicrobial activity against Escherichia coli after 24 hrs by microdilution assay
# Type: functional
# Conditions: not given
# Method in brief: (§1)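 NCCLS broth microdilution, final 100 µL. Bacteria grown in standard media to exponential phase. Compounds in 5% DMSO serially diluted; ~2–5 × 10^5 cells per well, 37 °C, 24 h, shaking 200 rpm. Growth read spectrophotometrically; percent survival relative to a drug-free 5% DMSO growth control; medium-only sterility control. MIC derived from survival data.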
row,MIC,SMILES
1,0.016 mg/L,CCCCc1ccc(CNCC2CCCC(CNCc3ccc(CCCC)cc3)C2)cc1 (configuration not stated)
2,0.002 mg/L,CC(C)(C)c1ccc(CNCC2CCCC(CNCc3ccc(C(C)(C)C)cc3)C2)cc1 (configuration not stated)
3,> 250 mg/L,Clc1ccc(CNCC2CCCC(CNCc3ccc(Cl)cc3)C2)cc1 (configuration not stated)
4,> 250 mg/L,c1ccc(CNCC2CCCC(CNCc3ccccc3)C2)cc1 (configuration not stated)
5,> 250 mg/L,Cc1ccc(CNCC2CCCC(CNCc3ccc(C)cc3)C2)cc1 (configuration not stated)
6,> 250 mg/L,Cc1cccc(CNCC2CCCC(CNCc3cccc(C)c3)C2)c1 (configuration not stated)
7,> 250 mg/L,Clc1cccc(CNCC2CCCC(CNCc3cccc(Cl)c3)C2)c1 (configuration not stated)
8,> 250 mg/L,Cc1ccc(CNCC2CCCC(CNCc3ccc(C)c(C)c3)C2)cc1C (configuration not stated)
9,> 250 mg/L,Cc1cc(C)cc(CNCC2CCCC(CNCc3cc(C)cc(C)c3)C2)c1 (configuration not stated)
10,> 250 mg/L,Cc1ccc(C)c(CNCC2CCCC(CNCc3cc(C)ccc3C)C2)c1 (configuration not stated)
11,> 250 mg/L,Cc1ccc(CNCC2CCCC(CNCc3ccc(C)cc3C)C2)c(C)c1 (configuration not stated)
12,> 250 mg/L,Fc1ccc(CNCC2CCCC(CNCc3ccc(F)cc3)C2)cc1 (configuration not stated)
13,> 250 mg/L,Fc1cccc(CNCC2CCCC(CNCc3cccc(F)c3)C2)c1 (configuration not stated)
14,> 250 mg/L,O=[N+]([O-])c1cccc(CNCC2CCCC(CNCc3cccc([N+](=O)[O-])c3)C2)c1 (configuration not stated)
15,> 250 mg/L,CCc1ccc(CNCC2CCCC(CNCc3ccc(CC)cc3)C2)cc1 (configuration not stated)
16,> 250 mg/L,CC(C)c1ccc(CNCC2CCCC(CNCc3ccc(C(C)C)cc3)C2)cc1 (configuration not stated)
17,> 250 mg/L,Brc1cccc(CNCC2CCCC(CNCc3cccc(Br)c3)C2)c1 (configuration not stated)
18,> 250 mg/L,Brc1ccc(CNCC2CCCC(CNCc3ccc(Br)cc3)C2)cc1 (configuration not stated)
19,> 250 mg/L,Clc1cccc(Cl)c1CNCC1CCCC(CNCc2c(Cl)cccc2Cl)C1 (configuration not stated)
20,0.016 mg/L,CCCc1ccc(CNCC2CCCC(CNCc3ccc(CCC)cc3)C2)cc1 (configuration not stated)
21,> 250 mg/L,Cc1ccccc1CNCC1CCCC(CNCc2ccccc2C)C1 (configuration not stated)
22,0.001 mg/L,CN(C)[C@@H]1C(O)=C(C(N)=O)C(=O)[C@@]2(O)C(O)=C3C(=O)c4c(O)cccc4[C@@](C)(O)[C@H]3C[C@@H]12 [TETRACYCLINE]

# System: Pseudomonas aeruginosa
# Test: Antimicrobial activity against Pseudomonas aeruginosa after 24 hrs by microdilution assay
# Type: functional
# Conditions: not given
# Method in brief: as §1
row,MIC,SMILES
1,0.002 mg/L,CCCCc1ccc(CNCC2CCCC(CNCc3ccc(CCCC)cc3)C2)cc1 (configuration not stated)
2,0.004 mg/L,CC(C)(C)c1ccc(CNCC2CCCC(CNCc3ccc(C(C)(C)C)cc3)C2)cc1 (configuration not stated)
3,0.032 mg/L,Clc1ccc(CNCC2CCCC(CNCc3ccc(Cl)cc3)C2)cc1 (configuration not stated)
4,> 250 mg/L,c1ccc(CNCC2CCCC(CNCc3ccccc3)C2)cc1 (configuration not stated)
5,0.5 mg/L,Cc1ccc(CNCC2CCCC(CNCc3ccc(C)cc3)C2)cc1 (configuration not stated)
6,1 mg/L,Cc1cccc(CNCC2CCCC(CNCc3cccc(C)c3)C2)c1 (configuration not stated)
7,0.125 mg/L,Clc1cccc(CNCC2CCCC(CNCc3cccc(Cl)c3)C2)c1 (configuration not stated)
8,0.125 mg/L,Cc1ccc(CNCC2CCCC(CNCc3ccc(C)c(C)c3)C2)cc1C (configuration not stated)
9,1 mg/L,Cc1cc(C)cc(CNCC2CCCC(CNCc3cc(C)cc(C)c3)C2)c1 (configuration not stated)
10,> 250 mg/L,Cc1ccc(C)c(CNCC2CCCC(CNCc3cc(C)ccc3C)C2)c1 (configuration not stated)
11,> 250 mg/L,Cc1ccc(CNCC2CCCC(CNCc3ccc(C)cc3C)C2)c(C)c1 (configuration not stated)
12,> 250 mg/L,Fc1ccc(CNCC2CCCC(CNCc3ccc(F)cc3)C2)cc1 (configuration not stated)
13,> 250 mg/L,Fc1cccc(CNCC2CCCC(CNCc3cccc(F)c3)C2)c1 (configuration not stated)
14,> 250 mg/L,O=[N+]([O-])c1cccc(CNCC2CCCC(CNCc3cccc([N+](=O)[O-])c3)C2)c1 (configuration not stated)
15,0.125 mg/L,CCc1ccc(CNCC2CCCC(CNCc3ccc(CC)cc3)C2)cc1 (configuration not stated)
16,0.125 mg/L,CC(C)c1ccc(CNCC2CCCC(CNCc3ccc(C(C)C)cc3)C2)cc1 (configuration not stated)
17,0.125 mg/L,Brc1cccc(CNCC2CCCC(CNCc3cccc(Br)c3)C2)c1 (configuration not stated)
18,0.032 mg/L,Brc1ccc(CNCC2CCCC(CNCc3ccc(Br)cc3)C2)cc1 (configuration not stated)
19,> 250 mg/L,Clc1cccc(Cl)c1CNCC1CCCC(CNCc2c(Cl)cccc2Cl)C1 (configuration not stated)
20,0.016 mg/L,CCCc1ccc(CNCC2CCCC(CNCc3ccc(CCC)cc3)C2)cc1 (configuration not stated)
21,> 250 mg/L,Cc1ccccc1CNCC1CCCC(CNCc2ccccc2C)C1 (configuration not stated)

# System: Staphylococcus aureus
# Test: Antimicrobial activity against Staphylococcus aureus after 24 hrs by microdilution assay
# Type: functional
# Conditions: not given
# Method in brief: as §1
row,MIC,SMILES
1,0.004 mg/L,CCCCc1ccc(CNCC2CCCC(CNCc3ccc(CCCC)cc3)C2)cc1 (configuration not stated)
2,0.016 mg/L,CC(C)(C)c1ccc(CNCC2CCCC(CNCc3ccc(C(C)(C)C)cc3)C2)cc1 (configuration not stated)
3,0.025 mg/L,Clc1ccc(CNCC2CCCC(CNCc3ccc(Cl)cc3)C2)cc1 (configuration not stated)
4,> 250 mg/L,c1ccc(CNCC2CCCC(CNCc3ccccc3)C2)cc1 (configuration not stated)
5,> 250 mg/L,Cc1ccc(CNCC2CCCC(CNCc3ccc(C)cc3)C2)cc1 (configuration not stated)
6,> 250 mg/L,Cc1cccc(CNCC2CCCC(CNCc3cccc(C)c3)C2)c1 (configuration not stated)
7,> 250 mg/L,Clc1cccc(CNCC2CCCC(CNCc3cccc(Cl)c3)C2)c1 (configuration not stated)
8,> 250 mg/L,Cc1ccc(CNCC2CCCC(CNCc3ccc(C)c(C)c3)C2)cc1C (configuration not stated)
9,> 250 mg/L,Cc1cc(C)cc(CNCC2CCCC(CNCc3cc(C)cc(C)c3)C2)c1 (configuration not stated)
10,> 250 mg/L,Cc1ccc(C)c(CNCC2CCCC(CNCc3cc(C)ccc3C)C2)c1 (configuration not stated)
11,> 250 mg/L,Cc1ccc(CNCC2CCCC(CNCc3ccc(C)cc3C)C2)c(C)c1 (configuration not stated)
12,> 250 mg/L,Fc1ccc(CNCC2CCCC(CNCc3ccc(F)cc3)C2)cc1 (configuration not stated)
13,> 250 mg/L,Fc1cccc(CNCC2CCCC(CNCc3cccc(F)c3)C2)c1 (configuration not stated)
14,0.02 mg/L,O=[N+]([O-])c1cccc(CNCC2CCCC(CNCc3cccc([N+](=O)[O-])c3)C2)c1 (configuration not stated)
15,> 250 mg/L,CCc1ccc(CNCC2CCCC(CNCc3ccc(CC)cc3)C2)cc1 (configuration not stated)
16,> 250 mg/L,CC(C)c1ccc(CNCC2CCCC(CNCc3ccc(C(C)C)cc3)C2)cc1 (configuration not stated)
17,> 250 mg/L,Brc1cccc(CNCC2CCCC(CNCc3cccc(Br)c3)C2)c1 (configuration not stated)
18,> 250 mg/L,Brc1ccc(CNCC2CCCC(CNCc3ccc(Br)cc3)C2)cc1 (configuration not stated)
19,> 250 mg/L,Clc1cccc(Cl)c1CNCC1CCCC(CNCc2c(Cl)cccc2Cl)C1 (configuration not stated)
20,> 250 mg/L,CCCc1ccc(CNCC2CCCC(CNCc3ccc(CCC)cc3)C2)cc1 (configuration not stated)
21,> 250 mg/L,Cc1ccccc1CNCC1CCCC(CNCc2ccccc2C)C1 (configuration not stated)
22,0.01 mg/L,CN(C)[C@@H]1C(O)=C(C(N)=O)C(=O)[C@@]2(O)C(O)=C3C(=O)c4c(O)cccc4[C@@](C)(O)[C@H]3C[C@@H]12 [TETRACYCLINE]

# System: Staphylococcus epidermidis
# Test: Antimicrobial activity against Staphylococcus epidermidis after 24 hrs by microdilution assay
# Type: functional
# Conditions: not given
# Method in brief: as §1
row,MIC,SMILES
1,0.004 mg/L,CCCCc1ccc(CNCC2CCCC(CNCc3ccc(CCCC)cc3)C2)cc1 (configuration not stated)
2,0.008 mg/L,CC(C)(C)c1ccc(CNCC2CCCC(CNCc3ccc(C(C)(C)C)cc3)C2)cc1 (configuration not stated)
3,0.065 mg/L,Clc1ccc(CNCC2CCCC(CNCc3ccc(Cl)cc3)C2)cc1 (configuration not stated)
4,> 250 mg/L,c1ccc(CNCC2CCCC(CNCc3ccccc3)C2)cc1 (configuration not stated)
5,1 mg/L,Cc1ccc(CNCC2CCCC(CNCc3ccc(C)cc3)C2)cc1 (configuration not stated)
6,1 mg/L,Cc1cccc(CNCC2CCCC(CNCc3cccc(C)c3)C2)c1 (configuration not stated)
7,0.25 mg/L,Clc1cccc(CNCC2CCCC(CNCc3cccc(Cl)c3)C2)c1 (configuration not stated)
8,> 250 mg/L,Cc1ccc(CNCC2CCCC(CNCc3ccc(C)c(C)c3)C2)cc1C (configuration not stated)
9,0.25 mg/L,Cc1cc(C)cc(CNCC2CCCC(CNCc3cc(C)cc(C)c3)C2)c1 (configuration not stated)
10,> 250 mg/L,Cc1ccc(C)c(CNCC2CCCC(CNCc3cc(C)ccc3C)C2)c1 (configuration not stated)
11,> 250 mg/L,Cc1ccc(CNCC2CCCC(CNCc3ccc(C)cc3C)C2)c(C)c1 (configuration not stated)
12,> 250 mg/L,Fc1ccc(CNCC2CCCC(CNCc3ccc(F)cc3)C2)cc1 (configuration not stated)
13,> 250 mg/L,Fc1cccc(CNCC2CCCC(CNCc3cccc(F)c3)C2)c1 (configuration not stated)
14,> 250 mg/L,O=[N+]([O-])c1cccc(CNCC2CCCC(CNCc3cccc([N+](=O)[O-])c3)C2)c1 (configuration not stated)
15,0.25 mg/L,CCc1ccc(CNCC2CCCC(CNCc3ccc(CC)cc3)C2)cc1 (configuration not stated)
16,0.125 mg/L,CC(C)c1ccc(CNCC2CCCC(CNCc3ccc(C(C)C)cc3)C2)cc1 (configuration not stated)
17,0.125 mg/L,Brc1cccc(CNCC2CCCC(CNCc3cccc(Br)c3)C2)c1 (configuration not stated)
18,0.125 mg/L,Brc1ccc(CNCC2CCCC(CNCc3ccc(Br)cc3)C2)cc1 (configuration not stated)
19,> 250 mg/L,Clc1cccc(Cl)c1CNCC1CCCC(CNCc2c(Cl)cccc2Cl)C1 (configuration not stated)
20,0.016 mg/L,CCCc1ccc(CNCC2CCCC(CNCc3ccc(CCC)cc3)C2)cc1 (configuration not stated)
21,> 250 mg/L,Cc1ccccc1CNCC1CCCC(CNCc2ccccc2C)C1 (configuration not stated)
22,0.02 mg/L,CN(C)[C@@H]1C(O)=C(C(N)=O)C(=O)[C@@]2(O)C(O)=C3C(=O)c4c(O)cccc4[C@@](C)(O)[C@H]3C[C@@H]12 [TETRACYCLINE]

# System: not listed separately
# Test: Toxicity in human RBC assessed as hemolytic activity at 512 ug/ml
# Type: cell-based, Erythrocyte
# Conditions: red blood cells (RBC), read-out: Activity
# Method in brief: (§2)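 Fresh human erythrocytes, 4% v/v in 35 mM phosphate buffer with 150 mM NaCl, incubated with test sample 1 h at 37 °C. After centrifugation, supernatant absorbance read at 414 nm. 0.1% Triton X-100 lysis taken as 100% hemolysis. Tested at concentrations up to 512 µg/mL.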
row,SMILES,hemolysis at 512 ug/ml
1,CCCCc1ccc(CNCC2CCCC(CNCc3ccc(CCCC)cc3)C2)cc1 (configuration not stated),4%
2,CC(C)(C)c1ccc(CNCC2CCCC(CNCc3ccc(C(C)(C)C)cc3)C2)cc1 (configuration not stated),4%
3,CCc1ccc(CNCC2CCCC(CNCc3ccc(CC)cc3)C2)cc1 (configuration not stated),0.5%
4,CC(C)c1ccc(CNCC2CCCC(CNCc3ccc(C(C)C)cc3)C2)cc1 (configuration not stated),4%
5,CCCc1ccc(CNCC2CCCC(CNCc3ccc(CCC)cc3)C2)cc1 (configuration not stated),4%

# System: not listed separately
# Test: Toxicity in human RBC up to 512 ug/ml
# Type: cell-based
# Conditions: erythrocyte
# Method in brief: as §2
row,SMILES,Activity
1,Clc1ccc(CNCC2CCCC(CNCc3ccc(Cl)cc3)C2)cc1 (configuration not stated),Non-toxic
2,Cc1ccc(CNCC2CCCC(CNCc3ccc(C)cc3)C2)cc1 (configuration not stated),Non-toxic
3,Cc1cccc(CNCC2CCCC(CNCc3cccc(C)c3)C2)c1 (configuration not stated),Non-toxic
4,Clc1cccc(CNCC2CCCC(CNCc3cccc(Cl)c3)C2)c1 (configuration not stated),Non-toxic
5,Cc1ccc(CNCC2CCCC(CNCc3ccc(C)c(C)c3)C2)cc1C (configuration not stated),Non-toxic
6,Cc1cc(C)cc(CNCC2CCCC(CNCc3cc(C)cc(C)c3)C2)c1 (configuration not stated),Non-toxic
7,Brc1cccc(CNCC2CCCC(CNCc3cccc(Br)c3)C2)c1 (configuration not stated),Non-toxic
8,Brc1ccc(CNCC2CCCC(CNCc3ccc(Br)cc3)C2)cc1 (configuration not stated),Non-toxic
9,Clc1cccc(Cl)c1CNCC1CCCC(CNCc2c(Cl)cccc2Cl)C1 (configuration not stated),Non-toxic
10,Cc1ccccc1CNCC1CCCC(CNCc2ccccc2C)C1 (configuration not stated),Non-toxic
